Experimental data as given in ChEMBL document CHEMBL5678808, “Human target validation of phosphoinositide 3-kinase (PI3K)β: effects on platelets and insulin sensitivity, using AZD6482 a novel PI3Kβ inhibitor” (J Thromb Haemost, 2012).
Active and inactive are the calls of the source. The calls are words filed in the database; no cut-off is given here.

Key:
[1] = target: Insulin-like growth factor 1 receptor (Homo sapiens, UniProt P08069); experiment: Inhibition of human IGF1R
[2] = target: Mitogen-activated protein kinase 14 (Homo sapiens, UniProt Q16539); experiment: Inhibition of human p38a
[3] = target: Casein kinase 2 (Homo sapiens) (UniProt P67870+P68400+P19784+Q8NEV1); experiment: Inhibition of human CK2 at 10 uM relative to control; assay type: protein assay
[4] = target: Ribosomal protein S6 kinase alpha-1 (Homo sapiens) (UniProt Q15418); experiment: Inhibition of MAPK Activated Protein Kinase-1a (unknown origin) at 10 uM relative to control
[5] = target: MAP kinase-activated protein kinase 2 (Homo sapiens) (UniProt P49137); experiment: Inhibition of MAPK Activated Protein Kinase-2 (unknown origin) at 10 uM relative to control
[6] = target: Dual specificity mitogen-activated protein kinase kinase 1 (Homo sapiens) (UniProt Q02750); experiment: Inhibition of mitogen activated protein kinase kinase 1 (unknown origin) at 10 uM relative to control
[7] = target: Protein kinase C alpha type (Homo sapiens) (UniProt P17252); experiment: Inhibition of human PKCa at 10 uM relative to control
[8] = target: Mitogen-activated protein kinase 8 (Homo sapiens) (UniProt P45983); experiment: Inhibition of human JNK1 at 10 uM relative to control
[9] = target: Ribosomal protein S6 kinase alpha-5 (Homo sapiens) (UniProt O75582); experiment: Inhibition of human MSK1 at 10 uM relative to control
[10] = target: Serine/threonine-protein kinase Sgk1 (Homo sapiens) (UniProt O00141); experiment: Inhibition of human SGK at 10 uM relative to control
[11] = target: MAP/microtubule affinity-regulating kinase 3 (Homo sapiens) (UniProt P27448); experiment: Inhibition of human MARK3 at 10 uM relative to control
[12] = target: RAC-beta serine/threonine-protein kinase (Homo sapiens) (UniProt P31751); experiment: Inhibition of human AKT2 at 10 uM relative to control
[13] = target: Dual specificity tyrosine-phosphorylation-regulated kinase 2 (Homo sapiens) (UniProt Q92630); experiment: Inhibition of human DYRK2 at 10 uM relative to control
[14] = target: Serine/threonine-protein kinase BRSK2 (Homo sapiens) (UniProt Q8IWQ3); experiment: Inhibition of human BRSK2 at 10 uM relative to control
[15] = target: Homeodomain-interacting protein kinase 3 (Homo sapiens) (UniProt Q9H422); experiment: Inhibition of human HIPK3 at 10 uM relative to control
[16] = target: Maternal embryonic leucine zipper kinase (Homo sapiens) (UniProt Q14680); experiment: Inhibition of human MELK at 10 uM relative to control
[17] = Inhibition of PI3Kbeta in Beagle dog whole blood assessed as reduction in ADP-induced platelet aggregation preincubated for 5 mins followed by ADP addition and measured for 6 mins by impedance aggregometry; assay type: tissue-based; settings: Canis lupus familiaris
In short: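 Ex vivo whole blood impedance aggregometry (Multiplate) with ADP as agonist, using blood drawn from anesthetized dogs in the Folts' model. Dogs were given i.v. bolus plus infusion doses over consecutive 30-min periods. Inhibition was related to measured plasma drug concentration to derive EC50. Mean ± SEM, n = 6.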

Canis familiaris = experiment: Antithrombotic activity in Beagle dog model of arterial thrombosis and bleeding assessed as increase in bleeding time at 0.005 to 0.24 ug/kg/min, iv via bolus for 29 mins and measured for 15 mins; assay type: functional, organism-based; settings: Canis lupus familiaris
In short: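 Modified Folts' model of thrombosis in a damaged, stenosed femoral artery of anesthetized dogs. Animals first received saline vehicle. Consecutive i.v. doses then followed, each given over a 30-min period as a bolus (0.03–1.3 μg kg−1) plus an infusion (0.005–0.24 μg kg min−1). Read-outs were cyclic flow reductions, expressed as % restoration of blood flow, plus bleeding time, blood loss and plasma drug exposure. Mean ± SEM, n = 6.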

Rattus norvegicus [18] = experiment: (§1) Insulin sensitizing activity in Sprague-Dawley rat hyperinsulinemic-euglycemic glucose clamp model assessed as glucose infusion rate required to maintain euglycemia during infusion of human insulin at 1000 ug/kg/min, iv for 2 mins followed by 50 ug/kg/min, iv for 28 mins measured during clamp 1 (reference value: 124 +/- 4 umol/min/kg); assay type: functional; settings: time 30 min, 0.5 h
In short: (§2)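 Anesthetized rats; hyperinsulinemic–euglycemic clamp with human insulin infused. A baseline clamp (Clamp1) was followed by a second clamp (Clamp2) with vehicle or drug i.v. The drug was given as a low dose (1000 μg kg−1 + 50 μg kg min−1) or a high dose (6000 μg kg−1 + 300 μg kg min−1). Steady-state glucose infusion rate for euglycemia was recorded, with plasma glucose, human insulin and total insulin; mean ± SEM, n = 4–5/group.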

Rattus norvegicus [19] = experiment: as §1, with “6000” for “1000”, “300” for “50”; assay type: functional; settings: time 30 min, 0.5 h; in short: as §2
[20] = Plasma concentration in Sprague-Dawley rat hyperinsulinemic-euglycemic glucose clamp model at […], iv for 2 mins followed by 300 ug/kg/min, iv for 28 mins; assay type: ADME, organism-based; settings: time 30 min
In short: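 Plasma drug levels were sampled during the drug-infusion clamp period (Clamp2) in anesthetized rats under a human-insulin hyperinsulinemic–euglycemic clamp. I.v. regimens were 1000 μg kg−1 + 50 μg kg min−1 or 6000 μg kg−1 + 300 μg kg min−1; mean ± SEM, n = 4–5/group.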

Rattus norvegicus [21] = experiment: Insulin sensitizing activity in Sprague-Dawley rat hyperinsulinemic-euglycemic glucose clamp model assessed as glucose level during infusion of human insulin at 1000 ug/kg/min, iv for 2 mins followed by 50 ug/kg/min, iv for 28 mins measured during clamp 1 by colorimetry (reference value: 8.4 +/- 0.8 mM); assay type: functional; settings: time 30 min, 0.5 h; in short: as §2
Rattus norvegicus [22] = experiment: Insulin sensitizing activity in Sprague-Dawley rat hyperinsulinemic-euglycemic glucose clamp model assessed as basal total insulin level during infusion of human insulin at 6000 ug/kg/min, iv for 2 mins followed by 300 ug/kg/min, iv for 28 mins (reference value: 0.3 +/- 0.1 nM); assay type: functional; settings: time 30 min, 0.5 h; in short: as §2
Rattus norvegicus [23] = experiment: Insulin sensitizing activity in Sprague-Dawley rat hyperinsulinemic-euglycemic glucose clamp model assessed as total insulin level during infusion of human insulin at 6000 ug/kg/min, iv for 2 mins followed by 300 ug/kg/min, iv for 28 mins measured during clamp 1 (reference value: 2.2 +/- 0.1 nM); assay type: functional; settings: time 30 min, 0.5 h; in short: as §2
Rattus norvegicus [24] = experiment: Insulin sensitizing activity in Sprague-Dawley rat hyperinsulinemic-euglycemic glucose clamp model assessed as total insulin level during infusion of human insulin at 6000 ug/kg/min, iv for 2 mins followed by 300 ug/kg/min, iv for 28 mins measured during clamp 2 (reference value: 2.2 +/- 0.1 nM); assay type: functional; settings: time 30 min, 0.5 h; in short: as §2
[25] = Toxicity in Sprague-Dawley rat hyperinsulinemic-euglycemic glucose clamp model assessed as increase in blood pressure at 1000 ug/kg/min, iv for 2 mins followed by 50 ug/kg/min, iv for 28 mins; assay type: organism-based; settings: in vivo, 0.5 h, time 30 min
In short: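 Anesthetized rats underwent two consecutive hyperinsulinemic–euglycemic clamps with human insulin infusion: a baseline Clamp1, then Clamp2 with vehicle or AZD6482 i.v. (n = 4–5/group). Blood pressure and heart rate were followed during control periods and after drug administration. Steady-state glucose infusion rate maintained euglycemia.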

MAP kinase-activated protein kinase 2 (Homo sapiens), sequence (P49137 whole entry, looked up): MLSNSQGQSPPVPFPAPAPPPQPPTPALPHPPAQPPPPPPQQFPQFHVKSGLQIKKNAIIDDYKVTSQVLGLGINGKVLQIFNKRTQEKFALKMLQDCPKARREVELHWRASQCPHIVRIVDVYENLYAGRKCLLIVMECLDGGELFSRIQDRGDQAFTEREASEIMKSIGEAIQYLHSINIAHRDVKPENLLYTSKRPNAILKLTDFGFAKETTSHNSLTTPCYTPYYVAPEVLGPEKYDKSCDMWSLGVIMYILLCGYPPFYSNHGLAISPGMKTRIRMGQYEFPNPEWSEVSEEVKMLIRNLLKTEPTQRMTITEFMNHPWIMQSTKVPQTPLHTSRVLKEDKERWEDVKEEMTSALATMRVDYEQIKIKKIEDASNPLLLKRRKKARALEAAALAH
Mitogen-activated protein kinase 8 (Homo sapiens), sequence (P45983 whole entry): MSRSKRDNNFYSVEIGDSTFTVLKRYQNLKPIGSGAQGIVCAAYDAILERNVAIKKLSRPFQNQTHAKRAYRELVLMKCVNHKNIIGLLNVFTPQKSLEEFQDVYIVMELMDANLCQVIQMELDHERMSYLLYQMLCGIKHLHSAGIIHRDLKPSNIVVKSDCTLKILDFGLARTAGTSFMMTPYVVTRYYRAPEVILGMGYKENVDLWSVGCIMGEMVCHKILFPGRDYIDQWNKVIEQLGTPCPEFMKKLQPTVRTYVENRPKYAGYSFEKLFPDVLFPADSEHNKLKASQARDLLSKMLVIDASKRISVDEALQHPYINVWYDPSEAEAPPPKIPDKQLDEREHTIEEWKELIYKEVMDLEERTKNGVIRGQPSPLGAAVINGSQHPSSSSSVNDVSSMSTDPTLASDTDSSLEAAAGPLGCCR
Ribosomal protein S6 kinase alpha-5 (Homo sapiens), sequence (O75582 whole entry, looked up): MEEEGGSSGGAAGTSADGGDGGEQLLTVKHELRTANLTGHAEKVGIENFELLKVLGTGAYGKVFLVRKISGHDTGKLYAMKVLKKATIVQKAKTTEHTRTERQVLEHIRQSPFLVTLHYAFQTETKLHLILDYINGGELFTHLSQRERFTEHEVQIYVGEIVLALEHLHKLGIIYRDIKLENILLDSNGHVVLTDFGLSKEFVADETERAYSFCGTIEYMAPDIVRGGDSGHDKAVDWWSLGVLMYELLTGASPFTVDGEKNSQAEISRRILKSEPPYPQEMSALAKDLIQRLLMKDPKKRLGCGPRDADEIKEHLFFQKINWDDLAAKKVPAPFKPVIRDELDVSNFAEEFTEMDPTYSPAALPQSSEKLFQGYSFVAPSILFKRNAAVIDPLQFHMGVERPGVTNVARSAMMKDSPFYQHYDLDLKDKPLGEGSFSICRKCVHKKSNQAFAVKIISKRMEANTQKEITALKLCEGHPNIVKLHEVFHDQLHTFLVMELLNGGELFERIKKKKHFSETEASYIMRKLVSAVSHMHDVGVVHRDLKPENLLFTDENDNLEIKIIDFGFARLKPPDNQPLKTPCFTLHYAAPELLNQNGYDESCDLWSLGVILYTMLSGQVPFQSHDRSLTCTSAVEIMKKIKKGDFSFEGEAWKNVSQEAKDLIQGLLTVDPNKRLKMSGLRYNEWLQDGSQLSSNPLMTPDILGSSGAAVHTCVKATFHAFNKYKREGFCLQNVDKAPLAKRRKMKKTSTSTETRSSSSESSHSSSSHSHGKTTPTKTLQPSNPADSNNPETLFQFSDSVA
Dual specificity mitogen-activated protein kinase kinase 1 (Homo sapiens), sequence (Q02750 whole entry): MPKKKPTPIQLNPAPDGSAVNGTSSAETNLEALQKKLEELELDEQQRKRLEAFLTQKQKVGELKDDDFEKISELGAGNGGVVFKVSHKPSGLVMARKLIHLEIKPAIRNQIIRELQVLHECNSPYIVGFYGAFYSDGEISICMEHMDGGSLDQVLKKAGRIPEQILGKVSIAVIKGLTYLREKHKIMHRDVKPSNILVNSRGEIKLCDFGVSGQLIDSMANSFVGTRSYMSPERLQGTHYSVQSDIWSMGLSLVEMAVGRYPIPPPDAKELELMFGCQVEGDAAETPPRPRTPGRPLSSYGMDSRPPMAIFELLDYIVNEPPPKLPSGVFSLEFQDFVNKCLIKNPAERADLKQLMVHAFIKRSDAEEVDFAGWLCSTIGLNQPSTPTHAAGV
Serine/threonine-protein kinase BRSK2 (Homo sapiens), sequence (Q8IWQ3 whole entry): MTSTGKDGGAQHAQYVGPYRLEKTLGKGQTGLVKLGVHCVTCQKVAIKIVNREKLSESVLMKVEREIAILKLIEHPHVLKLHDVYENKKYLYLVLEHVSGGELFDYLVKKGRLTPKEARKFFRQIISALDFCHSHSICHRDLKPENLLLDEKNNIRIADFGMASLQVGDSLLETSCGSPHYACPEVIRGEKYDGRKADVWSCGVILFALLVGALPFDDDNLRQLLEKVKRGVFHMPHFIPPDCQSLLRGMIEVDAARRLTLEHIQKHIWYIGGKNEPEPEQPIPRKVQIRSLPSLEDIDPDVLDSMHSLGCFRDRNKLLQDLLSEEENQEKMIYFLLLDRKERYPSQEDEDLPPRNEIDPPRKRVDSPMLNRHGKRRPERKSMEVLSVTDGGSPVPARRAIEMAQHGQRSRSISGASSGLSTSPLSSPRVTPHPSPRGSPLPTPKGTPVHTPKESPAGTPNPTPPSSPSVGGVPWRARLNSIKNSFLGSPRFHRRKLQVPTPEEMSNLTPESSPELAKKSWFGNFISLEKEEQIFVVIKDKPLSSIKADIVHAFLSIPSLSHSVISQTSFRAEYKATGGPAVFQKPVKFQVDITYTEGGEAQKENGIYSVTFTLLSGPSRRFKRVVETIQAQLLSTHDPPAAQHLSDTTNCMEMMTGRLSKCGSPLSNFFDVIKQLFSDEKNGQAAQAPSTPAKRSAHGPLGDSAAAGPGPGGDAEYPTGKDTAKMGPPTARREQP
MAP/microtubule affinity-regulating kinase 3 (Homo sapiens), sequence (P27448 whole entry, looked up): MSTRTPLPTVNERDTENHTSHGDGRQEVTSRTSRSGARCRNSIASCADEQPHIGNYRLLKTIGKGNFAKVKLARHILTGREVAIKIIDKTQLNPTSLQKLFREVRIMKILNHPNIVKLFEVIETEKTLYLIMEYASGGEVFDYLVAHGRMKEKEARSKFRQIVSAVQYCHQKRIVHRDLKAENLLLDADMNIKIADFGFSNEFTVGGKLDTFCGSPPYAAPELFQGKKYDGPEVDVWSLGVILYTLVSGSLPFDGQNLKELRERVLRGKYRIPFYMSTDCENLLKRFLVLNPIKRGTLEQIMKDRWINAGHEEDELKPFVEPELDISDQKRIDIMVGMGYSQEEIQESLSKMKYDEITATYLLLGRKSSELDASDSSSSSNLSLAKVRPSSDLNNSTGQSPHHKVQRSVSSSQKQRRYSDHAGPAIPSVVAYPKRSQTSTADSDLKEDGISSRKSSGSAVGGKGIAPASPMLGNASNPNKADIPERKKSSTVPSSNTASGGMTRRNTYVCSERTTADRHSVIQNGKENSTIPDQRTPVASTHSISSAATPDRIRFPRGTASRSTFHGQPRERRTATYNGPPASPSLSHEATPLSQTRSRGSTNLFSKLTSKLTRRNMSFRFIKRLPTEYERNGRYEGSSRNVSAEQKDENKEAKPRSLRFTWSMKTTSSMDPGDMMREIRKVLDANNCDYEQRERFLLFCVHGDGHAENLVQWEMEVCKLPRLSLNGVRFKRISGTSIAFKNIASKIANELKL
Maternal embryonic leucine zipper kinase (Homo sapiens), sequence (Q14680 whole entry, looked up): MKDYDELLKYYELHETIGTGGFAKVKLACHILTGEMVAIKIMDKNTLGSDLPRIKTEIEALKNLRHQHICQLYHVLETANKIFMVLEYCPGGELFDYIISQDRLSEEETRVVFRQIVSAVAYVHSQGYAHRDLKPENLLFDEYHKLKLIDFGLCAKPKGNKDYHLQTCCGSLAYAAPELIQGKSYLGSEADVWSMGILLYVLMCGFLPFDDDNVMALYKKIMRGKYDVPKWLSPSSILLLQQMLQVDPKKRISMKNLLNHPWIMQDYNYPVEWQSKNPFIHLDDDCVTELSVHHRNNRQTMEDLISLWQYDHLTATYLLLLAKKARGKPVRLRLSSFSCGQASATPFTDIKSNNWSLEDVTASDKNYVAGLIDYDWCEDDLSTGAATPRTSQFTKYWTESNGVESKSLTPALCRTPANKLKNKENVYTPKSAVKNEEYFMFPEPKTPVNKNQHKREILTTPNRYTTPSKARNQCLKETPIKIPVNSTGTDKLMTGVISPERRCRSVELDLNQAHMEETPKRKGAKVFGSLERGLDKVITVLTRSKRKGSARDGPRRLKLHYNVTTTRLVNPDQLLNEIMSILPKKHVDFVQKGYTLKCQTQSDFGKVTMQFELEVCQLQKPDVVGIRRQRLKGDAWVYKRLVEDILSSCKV

IC50 [1]: > 258 µM | IC50 [2]: > 671 µM | inhibition [3]: 4.2% | inhibition [4]: 1.6% | inhibition [5]: 13% | inhibition [6]: 11% | inhibition [7]: -0.9% | inhibition [8]: 9.1% | inhibition [9]: -4.2% | inhibition [10]: -5.8% | inhibition [11]: -7.3% | inhibition [12]: 16% | inhibition [13]: 18% | inhibition [14]: 2.5% | inhibition [15]: 7.2% | inhibition [16]: 17% | EC50 [17]: 0.13 µM | concentration at 0.5 h [20]: 26.8 µM
SMILES: Cc1cc([C@@H](C)Nc2ccccc2C(=O)O)c2nc(N3CCOCC3)cc(=O)n2c1 [AZD-6482]
Activity (Canis familiaris): inactive | Activity (Rattus norvegicus [18]): 105 µmol/min/kg | Activity (Rattus norvegicus [19]): 106 µmol/min/kg | Activity (Rattus norvegicus [21]): 7.3 mM | Activity (Rattus norvegicus [22]): 0.4 nM | Activity (Rattus norvegicus [23]): 2.3 nM | Activity (Rattus norvegicus [24]): 3.4 nM | Activity [25]: 6 mmHg
